Measured values from ChEMBL document CHEMBL4689842, “EUbOPEN Chemogenomics Library wave 1” (2021).

System: Fibroblast
Test: Multiplex assay against human fibroblast
Format: toxicity, cell-based
In short: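 Imaging took place on a CQ1 microscope at 37°C and 5% CO2 once compound had been added to live cells stained at seeding with Hoechst33342, BioTracker Green Microtubule Cytoskeleton Dye, MitoTracker Red and Annexin V Alexa Fluor 680. CellPathfinder machine-learning gating classed cells as Hoechst high-intensity objects or normal cells, classed normal cells as having healthy, pyknosed or fragmented nuclei, and classed pyknosed cells as mitotic or apoptotic. Tubulin, mitochondrial-mass and membrane-permeability phenotypes are per cents of the healthy-nucleus cells.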

[1] = 12 h, 1 µM, compound concentration 1 uM, replicate 1
[2] = 12 h, 1 µM, compound concentration 1 uM, replicate 2
[3] = 12 h, 10 µM, compound concentration 10 uM, replicate 1
[4] = 12 h, 10 µM, compound concentration 10 uM, replicate 2
[5] = 24 h, 1 µM, compound concentration 1 uM, replicate 1
[6] = 24 h, 1 µM, compound concentration 1 uM, replicate 2
[7] = 24 h, 10 µM, compound concentration 10 uM, replicate 1
[8] = 24 h, 10 µM, compound concentration 10 uM, replicate 2
[9] = 48 h, 1 µM, compound concentration 1 uM, replicate 1
[10] = 48 h, 1 µM, compound concentration 1 uM, replicate 2
[11] = 48 h, 10 µM, compound concentration 10 uM, replicate 1
[12] = 48 h, 10 µM, compound concentration 10 uM, replicate 2

O=C1N/C(=N/c2ccccc2F)S/C1=C\c1ccc(C(=O)O)cc1
Population Apoptotic (%) [1]: 68% | Population Fragmented Nuclei (%) [1]: 29% | Population Healthy Nuclei (%) [1]: 37% | Population Hoechst High Intensity Objects (%) [1]: 13% | Population Membrane Permeable-Phenotype (%) [1]: 27% | Population Mitochondria Different-Phenotype (%) [1]: 2% | Population Mitotic Cells (%) [1]: 31% | Population Normal (%) [1]: 86% | Population Pyknosed Nuclei (%) [1]: 32% | Population Tubulin-Different-Phenotype (%) [1]: 19% | Total Cell Count [1]: 112 | Population Apoptotic (%) [2]: 0% | Population Fragmented Nuclei (%) [2]: 3% | Population Healthy Nuclei (%) [2]: 92% | Population Hoechst High Intensity Objects (%) [2]: 8% | Population Membrane Permeable-Phenotype (%) [2]: 6% | Population Mitochondria Different-Phenotype (%) [2]: 16% | Population Mitotic Cells (%) [2]: 100% | Population Normal (%) [2]: 91% | Population Pyknosed Nuclei (%) [2]: 3% | Population Tubulin-Different-Phenotype (%) [2]: 24% | Total Cell Count [2]: 66 | Population Apoptotic (%) [3]: 67% | Population Fragmented Nuclei (%) [3]: 29% | Population Healthy Nuclei (%) [3]: 51% | Population Hoechst High Intensity Objects (%) [3]: 60% | Population Membrane Permeable-Phenotype (%) [3]: 36% | Population Mitochondria Different-Phenotype (%) [3]: 6% | Population Mitotic Cells (%) [3]: 32% | Population Normal (%) [3]: 39% | Population Pyknosed Nuclei (%) [3]: 19% | Population Tubulin-Different-Phenotype (%) [3]: 51% | Total Cell Count [3]: 406 | Population Apoptotic (%) [4]: 44% | Population Fragmented Nuclei (%) [4]: 4% | Population Healthy Nuclei (%) [4]: 81% | Population Hoechst High Intensity Objects (%) [4]: 8% | Population Membrane Permeable-Phenotype (%) [4]: 1% | Population Mitochondria Different-Phenotype (%) [4]: 9% | Population Mitotic Cells (%) [4]: 55% | Population Normal (%) [4]: 91% | Population Pyknosed Nuclei (%) [4]: 14% | Population Tubulin-Different-Phenotype (%) [4]: 9% | Total Cell Count [4]: 59 | Population Apoptotic (%) [5]: 55% | Population Fragmented Nuclei (%) [5]: 26% | Population Healthy Nuclei (%) [5]: 47% | Population Hoechst High Intensity Objects (%) [5]: 14% | Population Membrane Permeable-Phenotype (%) [5]: 36% | Population Mitochondria Different-Phenotype (%) [5]: 5% | Population Mitotic Cells (%) [5]: 45% | Population Normal (%) [5]: 85% | Population Pyknosed Nuclei (%) [5]: 26% | Population Tubulin-Different-Phenotype (%) [5]: 41% | Total Cell Count [5]: 89 | Population Apoptotic (%) [6]: 0% | Population Fragmented Nuclei (%) [6]: 7% | Population Healthy Nuclei (%) [6]: 85% | Population Hoechst High Intensity Objects (%) [6]: 5% | Population Membrane Permeable-Phenotype (%) [6]: 5% | Population Mitochondria Different-Phenotype (%) [6]: 10% | Population Mitotic Cells (%) [6]: 100% | Population Normal (%) [6]: 94% | Population Pyknosed Nuclei (%) [6]: 7% | Population Tubulin-Different-Phenotype (%) [6]: 23% | Total Cell Count [6]: 69 | Population Apoptotic (%) [7]: 65% | Population Fragmented Nuclei (%) [7]: 18% | Population Healthy Nuclei (%) [7]: 63% | Population Hoechst High Intensity Objects (%) [7]: 20% | Population Membrane Permeable-Phenotype (%) [7]: 29% | Population Mitochondria Different-Phenotype (%) [7]: 5% | Population Mitotic Cells (%) [7]: 34% | Population Normal (%) [7]: 79% | Population Pyknosed Nuclei (%) [7]: 18% | Population Tubulin-Different-Phenotype (%) [7]: 33% | Total Cell Count [7]: 181 | Population Apoptotic (%) [8]: 60% | Population Fragmented Nuclei (%) [8]: 5% | Population Healthy Nuclei (%) [8]: 88% | Population Hoechst High Intensity Objects (%) [8]: 5% | Population Membrane Permeable-Phenotype (%) [8]: 2% | Population Mitochondria Different-Phenotype (%) [8]: 6% | Population Mitotic Cells (%) [8]: 40% | Population Normal (%) [8]: 94% | Population Pyknosed Nuclei (%) [8]: 5% | Population Tubulin-Different-Phenotype (%) [8]: 16% | Total Cell Count [8]: 73 | Population Apoptotic (%) [9]: 52% | Population Fragmented Nuclei (%) [9]: 35% | Population Healthy Nuclei (%) [9]: 46% | Population Hoechst High Intensity Objects (%) [9]: 19% | Population Membrane Permeable-Phenotype (%) [9]: 20% | Population Mitochondria Different-Phenotype (%) [9]: 0% | Population Mitotic Cells (%) [9]: 47% | Population Normal (%) [9]: 80% | Population Pyknosed Nuclei (%) [9]: 17% | Population Tubulin-Different-Phenotype (%) [9]: 20% | Total Cell Count [9]: 118 | Population Apoptotic (%) [10]: 50% | Population Fragmented Nuclei (%) [10]: 26% | Population Healthy Nuclei (%) [10]: 71% | Population Hoechst High Intensity Objects (%) [10]: 30% | Population Membrane Permeable-Phenotype (%) [10]: 18% | Population Mitochondria Different-Phenotype (%) [10]: 3% | Population Mitotic Cells (%) [10]: 50% | Population Normal (%) [10]: 69% | Population Pyknosed Nuclei (%) [10]: 1% | Population Tubulin-Different-Phenotype (%) [10]: 33% | Total Cell Count [10]: 161 | Population Apoptotic (%) [11]: 53% | Population Fragmented Nuclei (%) [11]: 43% | Population Healthy Nuclei (%) [11]: 47% | Population Hoechst High Intensity Objects (%) [11]: 56% | Population Membrane Permeable-Phenotype (%) [11]: 29% | Population Mitochondria Different-Phenotype (%) [11]: 2% | Population Mitotic Cells (%) [11]: 46% | Population Normal (%) [11]: 43% | Population Pyknosed Nuclei (%) [11]: 9% | Population Tubulin-Different-Phenotype (%) [11]: 36% | Total Cell Count [11]: 370 | Population Apoptotic (%) [12]: 40% | Population Fragmented Nuclei (%) [12]: 23% | Population Healthy Nuclei (%) [12]: 69% | Population Hoechst High Intensity Objects (%) [12]: 15% | Population Membrane Permeable-Phenotype (%) [12]: 16% | Population Mitochondria Different-Phenotype (%) [12]: 0% | Population Mitotic Cells (%) [12]: 60% | Population Normal (%) [12]: 84% | Population Pyknosed Nuclei (%) [12]: 6% | Population Tubulin-Different-Phenotype (%) [12]: 18% | Total Cell Count [12]: 90
